Assay results from ChEMBL document CHEMBL4270544, “Design, synthesis and biological evaluation of a novel tubulin inhibitor 7a3 targeting the colchicine binding site” (Eur J Med Chem, 2018).
Calls of active or inactive are those of the source. The rule behind the calls is not given here.

Experiments:
HeLa = assay: Antiproliferative activity against human HeLa cells after 72 hrs by CCK8 assay; type: functional, cell-based
Summary of the method: (§1)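 CCK-8 proliferation assay with CA-4 as positive control. IC50 is the concentration giving 50% inhibition of proliferation. Mean ± SEM from three independent experiments.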

Bos taurus [1] = species: Bos taurus; assay: Inhibition of bovine MAP-rich tubulin polymerization at 40 uM measured every 1 min for 30 mins relative to control
Summary of the method: (§2)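 Purified tubulin polymerization followed at 37 °C by absorbance at 340 nm, read every 1 min for 30 min. Test concentrations 2.5, 10 and 40 µM. CA-4 at 10 µM served as positive control and DMSO (1%, v/v) as vehicle. Polymerization is expressed relative to the vehicle group.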

[2] = Elimination rate constant in C57 mouse at 50 mg/kg, ip administered as single dose by LC-MS/MS analysis; type: ADME, organism-based; conditions: in vivo
Summary of the method: (§3)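 Male C57 mice, one intraperitoneal dose. Blood drawn from submaxillary vein at 0, 5, 15, 30 min and 1, 2, 4, 8, 12, 24 h. Plasma measured by LC/MS/MS in MRM mode with CA-4 as internal standard. Calibration by weighted linear regression over 0.01–500 ng/mL. Parameters obtained by non-compartmental analysis.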

SK-OV-3 [3] = assay: Cell cycle arrest in human SKOV3 cells assessed as accumulation at S phase at 160 nM after 24 hrs by propidium iodide staining based flow cytometry (reference value: 18.09%); type: functional
Summary of the method: (§4)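 SK-OV-3 cells exposed to 40, 80 or 160 nM for 24 h, with untreated cells as control. Stained with PI and analysed by flow cytometry for phase distribution. Mean ± SEM of three independent experiments; t-test against control.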

SK-OV-3 [4] = assay: Cell cycle arrest in human SKOV3 cells assessed as accumulation at S phase at 40 nM after 24 hrs by propidium iodide staining based flow cytometry (reference value: 18.09%); type: functional; summary of the method: as §4
SK-OV-3 [5] = assay: Inhibition of tubulin assembly in human SKOV3 cells assessed as abnormal mitotic spindle formation at 10 to 1000 nM after 24 hrs by DAPI staining based immunofluorescence microscopic method; type: functional, cell-based
Summary of the method: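 SK-OV-3 cells exposed to DMSO or 10, 100 or 1000 nM for 24 h. Fixed in methanol, stained with FITC anti-β-tubulin antibody, counterstained with DAPI, and imaged by confocal microscopy.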

SK-OV-3 [6] = assay: Induction of apoptosis in human SKOV3 cells assessed as late apoptotic cells at 160 nM after 48 hrs by Annexin-V-FITC/propidium iodide staining based flow cytometry (reference value: 3.93%); type: functional
SK-OV-3 [7] = assay: Antimigratory activity against human SKOV3 cells assessed as number of migrated cells at 50 nM after 24 hrs by crystal violet staining based transwell migration assay (reference value: 49.3 to 50.7); type: functional
SK-OV-3 [8] = assay: Induction of apoptosis in human SKOV3 cells assessed as early apoptotic cells at 160 nM after 48 hrs by Annexin-V-FITC/propidium iodide staining based flow cytometry (reference value: 0.97%); type: functional
Bos taurus [9] = species: Bos taurus; assay: Inhibition of bovine MAP-rich tubulin polymerization at 10 uM measured every 1 min for 30 mins relative to control; summary of the method: as §2
Mus musculus [10] = assay: Toxicity in Balb/c mouse xenografted with human SKOV3 cells assessed as pathological changes in liver at 50 mg/kg, ip administered every two days for three times by hematoxylin and eosin staining based assay; type: organism-based; conditions: in vivo
Summary of the method: (§5)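 In SK-OV-3 xenografted Balb/c nude mice dosed 50 mg/kg intraperitoneally in 5% DMSO/olive oil every two days, three times, organs were collected and examined after H&E staining.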

Bos taurus [11] = species: Bos taurus; assay: Inhibition of bovine MAP-rich tubulin polymerization at 2.5 uM measured every 1 min for 30 mins relative to control; summary of the method: as §2
SK-OV-3 [12] = assay: Induction of apoptosis in human SKOV3 cells assessed as late apoptotic cells at 80 nM after 48 hrs by Annexin-V-FITC/propidium iodide staining based flow cytometry (reference value: 3.93%); type: functional
Bos taurus [13] = species: Bos taurus; assay: Inhibition of bovine MAP-rich tubulin polymerization measured every 1 min for 30 mins; summary of the method: as §2
SK-OV-3 [14] = assay: Cell cycle arrest in human SKOV3 cells assessed as accumulation at G2/M phase at 80 nM after 24 hrs by propidium iodide staining based flow cytometry (reference value: 24.99%); type: functional; summary of the method: as §4
SK-OV-3 [15] = assay: Induction of apoptosis in human SKOV3 cells assessed as necrotic cells at 160 nM after 48 hrs by Annexin-V-FITC/propidium iodide staining based flow cytometry (reference value: 0.67%); type: functional
Mus musculus [16] = assay: Area under the first moment curve (0 to infinity) in C57 mouse at 50 mg/kg, ip administered as single dose by LC-MS/MS analysis; type: ADME, organism-based; conditions: in vivo; summary of the method: as §3
SK-OV-3 [17] = assay: Cell cycle arrest in human SKOV3 cells assessed as accumulation at G0/G1 phase at 160 nM after 24 hrs by propidium iodide staining based flow cytometry (reference value: 67.79%); type: functional; summary of the method: as §4
SK-OV-3 [18] = assay: Antimigratory activity against human SKOV3 cells assessed as number of migrated cells at 100 nM after 24 hrs by crystal violet staining based transwell migration assay (reference value: 49.3 to 50.7); type: functional
SK-OV-3 [19] = assay: Induction of apoptosis in human SKOV3 cells assessed as early apoptotic cells at 80 nM after 48 hrs by Annexin-V-FITC/propidium iodide staining based flow cytometry (reference value: 0.97%); type: functional
SK-OV-3 [20] = assay: Antimigratory activity against human SKOV3 cells assessed as wound closure at 80 nM after 24 hrs by microscopy based scratch wound assay (reference value: 79.5 +/- 2.8%); type: functional
SK-OV-3 [21] = assay: Induction of apoptosis in human SKOV3 cells assessed as late apoptotic cells at 40 nM after 48 hrs by Annexin-V-FITC/propidium iodide staining based flow cytometry (reference value: 3.93%); type: functional
CT26 = assay: Antiproliferative activity against mouse CT26 cells after 72 hrs by CCK8 assay; type: functional, cell-based; conditions: CT26, 72 h; summary of the method: as §1
[22] = Cmax in C57 mouse at 50 mg/kg, ip administered as single dose by LC-MS/MS analysis; type: ADME, organism-based; set-up: dose 50 mg/kg, route intraperitoneal; conditions: in vivo; summary of the method: as §3
SK-OV-3 [23] = assay: Antiproliferative activity against human SKOV3 cells after 72 hrs by CCK8 assay; type: functional, cell-based; conditions: SK-OV-3, 72 h; summary of the method: as §1
A549 = assay: Antiproliferative activity against human A549 cells after 72 hrs by CCK8 assay; type: functional, cell-based; conditions: A549, 72 h; summary of the method: as §1
Mus musculus [24] = assay: Toxicity in Balb/c mouse xenografted with human SKOV3 cells assessed as pathological changes in lung at 50 mg/kg, ip administered every two days for three times by hematoxylin and eosin staining based assay; type: organism-based; conditions: in vivo; summary of the method: as §5

Structure (SMILES): CCOc1ccc(-c2cn(C)nc2-c2cc(OC)c(OC)c(OC)c2)cc1
- IC50 (HeLa): 32.8 nM
- inhibition (Bos taurus [1]): 85.3%
- k el [2]: 0.000117 s⁻¹
- Activity (SK-OV-3 [3]): 26.16%
- Activity (SK-OV-3 [4]): 20.99%
- inhibition (SK-OV-3 [5]): Active
- Activity (SK-OV-3 [6]): 47.36%
- Activity (SK-OV-3 [7]): 21.7
- Activity (SK-OV-3 [8]): 9.46%
- inhibition (Bos taurus [9]): 60.4%
- Activity (Mus musculus [10]): Non-Toxic
- inhibition (Bos taurus [11]): 30.5%
- Activity (SK-OV-3 [12]): 18.67%
- inhibition (Bos taurus [13]): Dose-dependent effect
- Activity (SK-OV-3 [14]): 34.65%
- Activity (SK-OV-3 [15]): 1.28%
- AUMC (Mus musculus [16]): 1785 hr.hr.ng/ml
- Activity (SK-OV-3 [17]): 8.05%
- Activity (SK-OV-3 [18]): 18.3
- Activity (SK-OV-3 [19]): 5.05%
- Activity (SK-OV-3 [20]): 44.3%
- Activity (SK-OV-3 [21]): 6.65%
- IC50 (CT26): 58 nM
- Cmax [22]: 882 ng/mL
- IC50 (SK-OV-3 [23]): 17 nM
- IC50 (A549): 67 nM
- Activity (Mus musculus [24]): Non-Toxic
